From ChEMBL document CHEMBL4000173, “An evaluation of central penetration from a peripherally administered oxytocin receptor selective antagonist in nonhuman primates” (Bioorg Med Chem, 2017)

Tests used:
[1] = molecular target: T1, Oxytocin receptor (Homo sapiens, UniProt P30559); experiment: Displacement of [3H]Oxytocin from human OXTR expressed in CHO cell membranes after 90 mins by liquid scintillation counting method
T1 sequence (P30559 whole entry): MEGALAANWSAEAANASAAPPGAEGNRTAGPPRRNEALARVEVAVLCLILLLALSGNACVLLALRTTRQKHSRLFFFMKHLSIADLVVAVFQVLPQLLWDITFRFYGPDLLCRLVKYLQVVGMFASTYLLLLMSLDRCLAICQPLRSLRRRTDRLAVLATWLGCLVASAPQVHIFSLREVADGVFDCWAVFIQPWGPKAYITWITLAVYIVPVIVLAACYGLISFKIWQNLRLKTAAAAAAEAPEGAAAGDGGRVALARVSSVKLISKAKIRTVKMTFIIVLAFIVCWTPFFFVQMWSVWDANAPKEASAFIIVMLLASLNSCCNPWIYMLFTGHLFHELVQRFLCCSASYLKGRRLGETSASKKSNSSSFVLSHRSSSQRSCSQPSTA

[2] = Half life in rhesus monkey plasma at 202 to 7690 ug administered via intranasal nebulization for 8 mins by LC-MS method; type: ADME, cell-free, Macaca mulatta; conditions: inhaled or intranasal
In short: (§1)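 Four male rhesus macaques, 5 years old, 9–13 kg, under Telazol (4–5 mg/kg IM) then IV propofol. Dose in propylene glycol given by face mask from a pediatric nebulizer for 8 min. Lumbar CSF collected by passive drip at 60 and 120 min; blood-tinged CSF excluded. Plasma solid-phase extracted with ethyl acetate. LC-MS/MS in duplicate against an internal standard and a 0.8–10 pg/ml calibration curve. ke = (lnC1 − lnC2)/(t2 − t1), confirmed by semi-log regression; t1/2 = 0.693/ke.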

[3] = Tmax in rhesus monkey plasma at 202 ug administered via intranasal nebulization for 8 mins by LC-MS method; type: ADME, cell-free, Macaca mulatta; conditions: inhaled or intranasal; in short: as §1
[4] = Tmax in rhesus monkey CSF at 7690 ug administered via intranasal nebulization for 8 mins by LC-MS method; type: ADME, Macaca mulatta, Cerebrospinal fluid; conditions: inhaled or intranasal; in short: as §1
[5] = system: Rhesus monkey; experiment: In vivo antagonist activity at OXTR in rhesus monkey assessed as concentration in CSF required to displace endogenous oxytocin at 6.15, im; type: functional, Macaca mulatta
In short: (§2)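 Estimated OXTR-relevant CSF targets for male rhesus macaques. Values come from OT levels before and after aerosolized IN OT (24 IU) reported in earlier work. They assume a 10 ml total CSF volume and scale from the in vitro Ki, which was measured by displacing 2 nM [3H]OT.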

[6] = Cmax in rhesus monkey CSF at 202 ug administered via intranasal nebulization for 8 mins by LC-MS method; type: ADME, Macaca mulatta, Cerebrospinal fluid; set-up: dose 202 ug, route nasal; conditions: inhaled or intranasal
In short: (§3)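 Four male rhesus macaques (5 yr, 9–13 kg) under IM Telazol, then IV propofol. Drug in propylene glycol (low 120 μg/ml, high 6.15 mg/ml) was aerosolised for 8 min by pediatric nebuliser through a face mask. Dose was taken from the nebuliser residue. Lumbar CSF was collected by passive drip at 60 and 120 min; blood-tinged samples were discarded. CSF was run unprocessed by LC-MS/MS in duplicate against an artificial-CSF calibration (0.8–10 pg/ml) with internal standard.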

[7] = Half life in rhesus monkey CSF at 7690 ug administered via intranasal nebulization for 8 mins by LC-MS method; type: ADME, Macaca mulatta, Cerebrospinal fluid; conditions: in vivo, inhaled_or_intranasal; in short: as §1
[8] = Cmax in rhesus monkey CSF at 7690 ug administered via intranasal nebulization for 8 mins by LC-MS method; type: ADME, Macaca mulatta, Cerebrospinal fluid; set-up: dose 7690 ug, route nasal; conditions: inhaled or intranasal; in short: as §3
[9] = system: Rhesus monkey; experiment: Activity at OXTR in rhesus monkey assessed as concentration in CSF required to elicit behavioral effects at 6.15, im; type: functional, Macaca mulatta; in short: as §2
[10] = Cmax in rhesus monkey plasma at 202 ug administered via intranasal nebulization for 8 mins by LC-MS method; type: ADME, cell-free, Macaca mulatta; set-up: dose 202 ug, route nasal; conditions: inhaled or intranasal
In short: (§4)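 Anesthetised male rhesus macaques (Telazol IM, propofol IV) inhaled drug in propylene glycol (low 120 μg/ml, high 6.15 mg/ml) by pediatric nebuliser and face mask for 8 min; dose was taken from nebuliser residue. Plasma (stored −80 C) was spiked with internal standard and extracted by solid-liquid extraction with ethyl acetate, then dried and redissolved in water/methanol/formic acid 70:30:0.1. It was measured in duplicate by C18 LC-MS/MS against a rhesus-plasma calibration. Recovery was about 86%.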

[11] = Cmax in rhesus monkey CSF at 1650 ug, im by LC-MS method; type: ADME, organism-based, Macaca mulatta, Cerebrospinal fluid; set-up: dose 1650 ug, route intramuscular
[12] = Elimination rate constant in rhesus monkey CSF at 7690 ug administered via intranasal nebulization for 8 mins by LC-MS method; type: ADME, Macaca mulatta, Cerebrospinal fluid; conditions: in vivo, inhaled_or_intranasal; in short: as §1
[13] = Tmax in rhesus monkey CSF at 202 ug administered via intranasal nebulization for 8 mins by LC-MS method; type: ADME, Macaca mulatta, Cerebrospinal fluid; conditions: inhaled or intranasal; in short: as §1
[14] = Tmax in rhesus monkey plasma at 7690 ug administered via intranasal nebulization for 8 mins by LC-MS method; type: ADME, cell-free, Macaca mulatta; conditions: inhaled or intranasal; in short: as §1
[15] = system: Rhesus monkey; experiment: Activity at OXTR in rhesus monkey assessed as concentration in CSF required to elicit behavioral effects at 7.69 mg administered via intranasal nebulization for 8 mins; type: functional, Macaca mulatta; in short: as §2
[16] = system: Rhesus monkey; experiment: In vivo antagonist activity at OXTR in rhesus monkey assessed as concentration in CSF required to displace endogenous oxytocin at 7.69 mg administered via intranasal nebulization for 8 mins; type: functional, Macaca mulatta; in short: as §2
[17] = Cmax in rhesus monkey plasma at 6150 ug, im by LC-MS method; type: ADME, organism-based, Macaca mulatta; set-up: dose 6150 ug, route intramuscular
In short: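 Anesthetised male rhesus macaques (n=2; Telazol IM, propofol IV) received 6.15 mg in propylene glycol (6.15 mg/ml) injected into the inner thigh muscle. Plasma was spiked with internal standard and extracted by solid-liquid extraction with ethyl acetate, then redissolved in water/methanol/formic acid 70:30:0.1. It was quantified in duplicate by C18 LC-MS/MS against a rhesus-plasma calibration curve.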

[18] = Cmax in rhesus monkey plasma at 7690 ug administered via intranasal nebulization for 8 mins by LC-MS method; type: ADME, cell-free, Macaca mulatta; set-up: dose 7690 ug, route nasal; conditions: inhaled or intranasal; in short: as §4
[19] = Tmax in rhesus monkey plasma at 6150 ug, im by LC-MS method; type: ADME, organism-based, Macaca mulatta
In short: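 Male rhesus macaques (5 yr, 9–13 kg), anaesthetised with Telazol IM then IV propofol drip, given 6.15 mg in propylene glycol (6.15 mg/ml) into inner thigh muscle (n=2). Plasma separated, stored −80 C, extracted by solid-liquid phase with ethyl acetate plus internal standard. LC-MS/MS (C18, water/methanol/formic acid) in duplicate against calibration curve in rhesus plasma; time of maximum plasma concentration taken.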

[20] = Elimination rate constant in rhesus monkey plasma at 202 to 7690 ug administered via intranasal nebulization for 8 mins by LC-MS method; type: ADME, cell-free, Macaca mulatta; conditions: inhaled or intranasal; in short: as §1
[21] = Drug uptake in Sprague-Dawley rat muscle at 340 to 390 uCi, im up to 120 mins by PET imaging method; type: ADME, organism-based, Muscle tissue; conditions: in vivo, 2 h
In short: (§5)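 Female Sprague-Dawley rats, 200–330 g, under 4–5% isoflurane in oxygen. [18F]tracer, 340–390 μCi in 100 μl, injected IM just above the knee of the hind leg. PET starting 15 min post injection, 2 h scan, with 7 min Co-57 transmission scan. Time-activity curves of mean nCi/cc, n=3.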

[22] = Drug uptake in Sprague-Dawley rat muscle at 126 to 295 uCi, iv administered as 30 mins bolus infusion after 15 to 90 mins by PET imaging method; type: ADME, organism-based, Muscle tissue; conditions: in vivo
[23] = Drug uptake in Sprague-Dawley rat skull at 126 to 295 uCi, iv administered as 30 mins bolus infusion after 15 to 90 mins by PET imaging method; type: ADME, organism-based; conditions: in vivo
[24] = Drug uptake in Sprague-Dawley rat skull at 340 to 390 uCi, im up to 120 mins by PET imaging method; type: ADME, organism-based; conditions: in vivo, 2 h; in short: as §5
[25] = system: Brain; experiment: Drug uptake in Sprague-Dawley rat brain at 126 to 295 uCi, iv administered as 30 mins bolus infusion after 15 to 90 mins by PET imaging method; type: ADME, organism-based; conditions: in vivo

Cc1ccccc1N1CCN(S(=O)(=O)CC23CCC(CC2NC(=O)C(N)CCS(C)(=O)=O)C3(C)C)CC1 (stereo not given)
Ki [1]: 17 nM

CS(=O)(=O)N1CCC(Oc2ccc(CC(=O)N3CCC(N4C(=O)CCc5ccccc54)CC3)c(OCCF)c2)CC1
half-life [2]: 0.483 h | Tmax [3]: 5 min | Tmax [4]: 1 h | Activity [5]: 56 pM | Cmax [6]: 0.00736 ng/mL | t1/2 [7]: 1.6 h | Cmax [8]: 0.0972 ng/mL | Activity [9]: 24 pM | Cmax [10]: 1.16 ng/mL | Cmax [11]: 0.478 ng/mL | Kel [12]: 0.007 min⁻¹ | Tmax [13]: 2 h | Tmax [14]: 0.25 h | Activity [15]: 24 pM | Activity [16]: 56 pM | Cmax [17]: 740 ng/mL | Cmax [18]: 156 ng/mL | Tmax [19]: 1 h | k el at 8 min [20]: 0.0004 s⁻¹

CS(=O)(=O)N1CCC(Oc2ccc(CC(=O)N3CCC(N4C(=O)CCc5ccccc54)CC3)c(OCC[18F])c2)CC1
Drug uptake [21]: Active | Drug uptake [22]: Active | Drug uptake [23]: Active | Drug uptake [24]: Active | Drug uptake [25]: Active
